Source: PubChem
Sampled rows, rich in hits. Any-hit rate of the full collection: about 2.1%.
Arbovirus anti – arbovirus infection inhibition. hit rate 0.37% among 200,000. AID 1251. inhibition, % at 10 µM. arbovirus infection cell-based antiviral screen; in the data active means inhibition above about 30%
ABCG2 block – blocks JC-1 efflux by human ABCG2 transporter. Q9UNQ0. IgMXP3 cells, flow cytometry. inhibition, % at 6.6 µM. hit rate 0.1% among 190,000. AID 1325;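 active means inhibition above 80%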
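Test system: IgMXP3 cells (ABCG2) mixed with DDAO far-red-labelled CCRF-Adr cells (ABCB1). Reagent: JC-1 transporter substrate. Compound dosing: single test compound dose, 6.6 µM final. Times: 10 min compound exposure, 25 °C. Detection: flow cytometry of retained JC-1 fluorescence. Read-out basis: efflux inhibition in percent versus controls. Controls: nicardipine and DMSO wells.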
bCat nuc transl – alters nuclear translocation of beta-catenin in HeLa cells. immunofluorescence imaging. nuclear translocation activity, % at 5 µM. hit rate 0.3% among 190,000;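 active means nuclear translocation activity above 50% at 5 µM, with a well cell count of 50 or more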;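 further: per-cell ratio of nuclear to cytoplasmic median beta-catenin stain intensity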
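Test system: human HeLa cells, endogenous beta-catenin. Times: 24 h compound exposure, 37°C. Measured by: beta-catenin immunofluorescence imaging with DAPI.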
ABCB1 inh – blocks JC-1 efflux by human ABCB1 transporter; P08183; AID 1326; hit rate 0.067% among 190,000; CCRF-Adr cells, flow cytometry; inhibition, % at 6.6 µM; in the data active means inhibition above about 40%;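 further: higher value means more JC-1 retained so stronger ABCB1 efflux block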
MT stabilize HCS – microtubule stabilizers in HeLa cells; hit rate 0.83% among 200,000; % tubulin-high responders, % at 10 µM; AID 2205; HeLa tubulin immunostaining HCS, 24 h; share of cells brighter than vehicle mean+2SD;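 active means plate Z-score above 3 for both tubulin-high and condensed-nucleus cell shares, with cell loss under 80%, at 10 µM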;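 further: anti alpha tubulin signal scored within the nucleus-defined area of each cell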
Autophagy HCS – autophagy modulation, high-content screen. MEF GFP-LC3 puncta imaging; test concentration mostly 10 µM. calls only at 10 µM (by protocol). hit rate 0.98% among 190,000. AID 463193;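 active means percentage of spot-positive cells more than 3 SD above its plate mean, without a fluorescence outlier flag or 80% toxicity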
Large screens that a line does not name were inactive.

CCn1cc(CNC(=O)CCSc2nc(-c3ccco3)cc(C(F)(F)F)n2)cn1	MT stabilize HCS 42.9
CN(c1ccccc1)S(=O)(=O)c1ccc(Cl)c(C(=O)Nc2ccc(-c3nc4ccccc4[nH]3)cc2)c1	MT stabilize HCS 17
CCOc1ccc(-n2c(N)c(-c3nc4ccccc4n3C)c3nc4ccccc4nc32)cc1	Autophagy HCS active
COc1ccccc1NS(=O)(=O)c1cc([N+](=O)[O-])ccc1N/N=C/c1c[nH]c2ccccc12	Autophagy HCS active
COC(=O)C1=C(C)N(CCCC(=O)O)C(=O)NC1c1cccs1 (stereo not given)	ABCB1 inh 45
O=C(COC(=O)c1ccccc1-c1nc2ccccc2s1)Nc1ccccc1C(F)(F)F	none
COc1ccc(/C=N/NC(=O)C(=O)/C=C2\NC3(CCCC3)Cc3ccccc32)cc1	none
CCCN1C(=O)/C(=C/c2ccc(C)o2)SC1=Nc1ccc(OC)cc1	none
CC(NC(=O)CN(C)Cc1nc2ccccc2c(=O)[nH]1)c1ccccc1 (stereo not given)	none (no result: bCat nuc transl)
Fc1cnc(N/N=C/c2ccc(-c3ccc(Br)cc3)o2)nc1N1CCOCC1	none (no result: Arbovirus anti, ABCG2 block, ABCB1 inh, MT stabilize HCS, Autophagy HCS)
CC1=Nc2ccccc2/C1=C/c1sc(=S)n(-c2cccc(C(=O)O)c2)c1O	none
COc1cccc(/C=C/C(=O)c2cccc([N+](=O)[O-])c2)c1	none
COc1cccc(N2CCN(c3ncnc4c3cnn4-c3ccc(C)cc3C)CC2)c1	Autophagy HCS active
CC(C)=CCN1CCN(Cc2cnc(N3CCOCC3)s2)CC1CCO (stereo not given)	none
Cc1cccc(C(=O)N2CCC(n3nnc4cc(F)ccc43)CC2)c1	none
CSc1nc(C)c2c(n1)N(c1ccc(F)cc1)CC2	none
N#C/C(=C\c1cn(Cc2ccc(F)cc2)c2ccccc12)C(=O)NCc1ccco1	Autophagy HCS active
CCCCCCCCNc1nc(Cl)nc(NCCN2CCOCC2)n1	Autophagy HCS active
CCOC(=O)c1c2ccc(OCC(=O)N/N=C/c3ccc(Cl)cc3)cc2n2ccccc12	Autophagy HCS active
Cc1cc(C(C)(C)C)ccc1NC(=O)CC(C)(C)CC(=O)O	none (no result: Arbovirus anti, ABCG2 block, ABCB1 inh, MT stabilize HCS, Autophagy HCS)
N#CCCN(Cc1cccnc1)C(=S)Nc1ccc(OC(F)F)cc1	Arbovirus anti 31
CCOC(=O)c1csc(NC(=O)c2cc(=O)c3ccccc3o2)n1	none
CCSc1nc2nn(-c3ccccc3)c(=O)c-2c2n1CCCCC2	none
CCc1cc[n+](-c2nc3ccccc3nc2[N-]S(=O)(=O)c2ccc(Br)s2)cc1	Autophagy HCS active
Cc1ccc2nc(/C(C#N)=C\c3ccc(Oc4ccc([N+](=O)[O-])cn4)cc3)[nH]c2c1	none
CC(C)N1CCC(N2CCN(Cc3nc4ccccc4s3)CC2CCO)CC1 (stereo not given)	none (no result: Arbovirus anti, ABCG2 block, ABCB1 inh, MT stabilize HCS, Autophagy HCS)
COc1ccccc1OCC(=O)NN=C(Cc1ccccc1)Cc1ccccc1	none (no result: bCat nuc transl)
Cc1cccc(/C(N)=N/OC(=O)COc2ccc(Cl)cc2)c1	Arbovirus anti 36
CCN(CC)c1ccc(/C=N/NC(=O)c2cccc(S(=O)(=O)Nc3ccccc3OC)c2)cc1	none
COc1ccc(N=C2S/C(=C\c3ccc(OCC(=O)O)cc3)C(=O)N2CCc2c[nH]c3ccccc23)cc1	Arbovirus anti 46
CCCCC(=O)Nc1nc(C)c(-c2csc(Nc3cc(OC)ccc3OC)n2)s1	MT stabilize HCS 52
Brc1ccc(-c2ccc(/C=N/Nc3nc(N4CCOCC4)nc(N4CCOCC4)n3)o2)cc1	Autophagy HCS active
C=CCn1c(-c2cc(OC)c(OC)c(OC)c2)n[nH]c1=S	none
CCC(c1nnnn1C1CCCC1)N(Cc1cccs1)Cc1cc2cc(C)ccc2[nH]c1=O (stereo not given)	bCat nuc transl 91, MT stabilize HCS 36
NS(=O)(=O)c1ccc(CCNC(=O)c2cccc(OC(F)F)c2)cc1	Autophagy HCS active
CCOC(=O)/C(=N\Nc1ccc(C(C)=O)cc1)c1csc(Nc2ccccc2)n1	Autophagy HCS active
CC(C)c1nc2oc3c(NCc4cccnc4)ncnc3c2c2c1CCC2	none
CCOC(=O)c1ccccc1NC(=O)CN1CCC(n2nnc3cc(C(F)(F)F)ccc32)CC1	none (no result: Arbovirus anti, ABCG2 block, ABCB1 inh, MT stabilize HCS, Autophagy HCS)
CC(=O)NC(c1ccc(Cl)cc1)c1c(O)ccc2ccc(O)cc12 (stereo not given)	none
O=C(Nc1ccccc1)c1nn(-c2ccccc2)c(=O)cc1C(F)(F)F	MT stabilize HCS 16, Autophagy HCS active
Brc1ccc(/C=N/Nc2nncc(-c3ccccc3)n2)o1	none
